In publication PMC7928716 (Science Signaling, 2021):
Square brackets hold non-standard residues; d marks the D form. Peptide text beside a SMILES is read from it. * marks the point of attachment. FITC = O=C1OC2(c3ccc(O)cc3Oc3cc(O)ccc32)c2ccc(NC(=S)*)cc21; pY = N[C@@H](Cc1ccc(OP(=O)(O)O)cc1)C(=O)O; pT = C[C@@H](OP(=O)(O)O)[C@H](N)C(=O)O; pS = N[C@@H](COP(=O)(O)O)C(=O)O

Assays:
FYN SH2 = FYN SH2 (Homo sapiens, UniProt P06241); assay: FP saturation; assay type: binding
Method in brief: (§1)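 The SH2 domain was expressed GST-tagged in E. coli. The tag was cleaved with HRV 3C and the protein dialysed into 50 mM sodium phosphate pH 7.4 with 1 mM DTT. KD came from a quadratic fit, in technical triplicates.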

NCK1 SH2 = NCK1 SH2 (Homo sapiens, UniProt P16333); assay: FP saturation; assay type: binding
MAP1LC3A ATG8 [1] = target: T1, MAP1LC3A ATG8 (Homo sapiens, UniProt Q9H492); assay: FP saturation; assay type: binding
GABARAPL2 ATG8 [2] = target: T2, GABARAPL2 ATG8 (Homo sapiens, UniProt P60520); assay: FP saturation; assay type: binding
Method in brief: (§2)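 GST-tagged domains were expressed in E. coli BL21-Gold (DE3) (IPTG induction, 16 h at 18°C) and purified on glutathione beads. The tag was removed with thrombin, and domains were dialysed into 50 mM sodium phosphate pH 7.4 with 1 mM DTT. Probes were FITC-ATG9A4–14 (AP2 μ2) and FITC-SQSTM1335–344 (ATG8 domains). 5 nM labelled peptide was mixed with an equal volume of a protein dilution series at room temperature and read without preincubation. KD came from a quadratic fit, in technical triplicates.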

LYN SH2 = LYN SH2 (Homo sapiens, UniProt P07948); assay: FP saturation; assay type: binding
Method in brief: as §1

GABARAP ATG8 [3] = target: T3, GABARAP ATG8 (Homo sapiens, UniProt O95166); assay: FP saturation; assay type: binding
AP2 μ2 = target: T4, AP2 μ2 (Homo sapiens, UniProt Q96CW1); assay: FP saturation; assay type: binding
T4 sequence (Q96CW1 160-435): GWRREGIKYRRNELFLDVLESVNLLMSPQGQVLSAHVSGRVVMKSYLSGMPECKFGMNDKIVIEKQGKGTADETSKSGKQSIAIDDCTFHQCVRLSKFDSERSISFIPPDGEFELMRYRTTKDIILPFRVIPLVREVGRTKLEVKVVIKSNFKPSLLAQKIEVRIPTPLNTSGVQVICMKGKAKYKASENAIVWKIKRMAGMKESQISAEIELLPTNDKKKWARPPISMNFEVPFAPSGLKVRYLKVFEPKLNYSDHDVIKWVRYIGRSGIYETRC
Method in brief: as §2

MAP1LC3B ATG8 [4] = target: T5, MAP1LC3B ATG8 (Homo sapiens, UniProt Q9GZQ8); assay: FP saturation; assay type: binding
Method in brief: as §2

FRS2 PTB = target: T6, FRS2 PTB (Homo sapiens, UniProt Q8WU20); assay: FP saturation; assay type: binding
T6 sequence (Q8WU20 8-136): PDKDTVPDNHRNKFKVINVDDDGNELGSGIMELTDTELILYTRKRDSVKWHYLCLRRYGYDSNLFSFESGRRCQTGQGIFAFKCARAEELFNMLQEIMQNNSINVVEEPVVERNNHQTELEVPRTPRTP
Method in brief: (§3)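 Direct FP saturation used GST-tagged PTB domains (the talin entry is the PTB-like FERM lobe), expressed in E. coli at 18°C for 16 h. GST was removed with thrombin and the protein dialysed into 50 mM sodium phosphate pH 7.4 with 1 mM DTT. KD came from a quadratic fit, in technical triplicates.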

DOK1 PTB = target: T7, DOK1 PTB (Homo sapiens, UniProt Q99704); assay: FP saturation; assay type: binding
T7 sequence (Q99704 151-256): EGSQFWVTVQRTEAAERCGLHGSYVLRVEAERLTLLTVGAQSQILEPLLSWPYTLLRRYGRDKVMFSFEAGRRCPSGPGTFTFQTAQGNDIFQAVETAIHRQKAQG
Method in brief: as §3

TLN2 PTB = TLN2 PTB (Homo sapiens, UniProt Q9Y4G6); assay: FP saturation; assay type: binding
Method in brief: as §3

IRS1 PTB = target: T8, IRS1 PTB (Homo sapiens, UniProt P35568); assay: FP saturation; assay type: binding
T8 sequence (P35568 157-267): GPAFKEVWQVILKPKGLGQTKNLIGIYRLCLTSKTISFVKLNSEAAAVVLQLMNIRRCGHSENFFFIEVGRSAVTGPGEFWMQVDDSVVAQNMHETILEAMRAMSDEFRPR
Method in brief: as §3

SNX17 FERM = target: T9, SNX17 FERM (Mus musculus, UniProt Q8BVL3); assay: FP saturation; assay type: binding
T9 sequence (Q8BVL3 109-388): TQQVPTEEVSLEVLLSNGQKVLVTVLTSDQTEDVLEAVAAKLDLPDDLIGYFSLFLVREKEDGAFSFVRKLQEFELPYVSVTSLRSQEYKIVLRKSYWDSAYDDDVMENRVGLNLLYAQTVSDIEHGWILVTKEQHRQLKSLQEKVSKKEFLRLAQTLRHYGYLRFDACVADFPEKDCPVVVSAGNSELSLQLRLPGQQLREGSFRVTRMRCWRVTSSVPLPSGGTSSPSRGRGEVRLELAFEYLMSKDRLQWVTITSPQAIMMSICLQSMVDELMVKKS
Method in brief: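 The FERM domain was expressed GST-tagged in E. coli BL21-Gold (DE3) at 18°C. The tag was removed with TEV protease and the protein dialysed into 50 mM sodium phosphate pH 7.4 with 1 mM DTT. Direct FP used 5 nM FITC-labeled peptide with a protein dilution series at room temperature and no preincubation. KD came from a quadratic fit, in technical triplicates.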

SARS-CoV-2 = settings: study repurposing approved compounds; cited from earlier work
MAP1LC3C ATG8 = MAP1LC3C ATG8 (Homo sapiens, UniProt Q9BXW4); assay: FP displacement of FITC-SQSTM1_335–344 from MAP1LC3C ATG8; assay type: binding
Method in brief: (§4)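 GST-tagged ATG8 domains were expressed in E. coli BL21-Gold (DE3) with 1 mM IPTG at OD600 0.7 for 16 h at 18°C. They were glutathione-bead purified, thrombin-cleaved overnight at 4°C, and dialysed into 50 mM sodium phosphate pH 7.4 with 1 mM DTT. Domain level for displacement was set from FITC-SQSTM1 saturation curves. Unlabeled peptides were in phosphate buffer. FP was read at room temperature and KI calculated.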

MAP1LC3A ATG8 [5] = target: T1, MAP1LC3A ATG8; assay: FP displacement of FITC-SQSTM1_335–344 from MAP1LC3A ATG8; assay type: binding
Method in brief: as §4

MAP1LC3B ATG8 [6] = target: T5, MAP1LC3B ATG8; assay: FP displacement of FITC-SQSTM1_335–344 from MAP1LC3B ATG8; assay type: binding
Method in brief: as §4

GABARAPL2 ATG8 [7] = target: T2, GABARAPL2 ATG8; assay: FP displacement of FITC-SQSTM1_335–344 from GABARAPL2 ATG8; assay type: binding
Method in brief: as §4

GABARAP ATG8 [8] = target: T3, GABARAP ATG8; assay: FP displacement of FITC-SQSTM1_335–344 from GABARAP ATG8; assay type: binding
Method in brief: as §4

T3 sequence (O95166 2-115): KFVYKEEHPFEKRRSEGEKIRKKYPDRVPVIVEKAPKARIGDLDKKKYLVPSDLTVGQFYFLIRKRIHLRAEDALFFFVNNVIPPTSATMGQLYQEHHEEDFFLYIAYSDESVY
Chain of MAP1LC3C ATG8 (Q9BXW4 2-125): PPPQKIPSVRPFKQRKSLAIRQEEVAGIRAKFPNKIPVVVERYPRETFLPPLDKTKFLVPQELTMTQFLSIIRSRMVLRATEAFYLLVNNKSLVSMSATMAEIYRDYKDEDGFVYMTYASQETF
T2 sequence (P60520 2-115): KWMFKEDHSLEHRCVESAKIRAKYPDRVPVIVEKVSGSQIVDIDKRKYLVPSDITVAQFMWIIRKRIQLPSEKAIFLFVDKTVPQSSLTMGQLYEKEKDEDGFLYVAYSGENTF
Chain of TLN2 PTB (Q9Y4G6 309-401): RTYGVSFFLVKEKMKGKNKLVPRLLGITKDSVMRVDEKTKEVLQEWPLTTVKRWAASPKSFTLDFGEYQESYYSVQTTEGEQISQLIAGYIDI
Chain of FYN SH2 (P06241 142-251): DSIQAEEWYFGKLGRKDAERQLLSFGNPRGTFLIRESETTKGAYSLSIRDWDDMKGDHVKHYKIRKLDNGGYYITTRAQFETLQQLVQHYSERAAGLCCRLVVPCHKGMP
Chain of LYN SH2 (P07948 127-234): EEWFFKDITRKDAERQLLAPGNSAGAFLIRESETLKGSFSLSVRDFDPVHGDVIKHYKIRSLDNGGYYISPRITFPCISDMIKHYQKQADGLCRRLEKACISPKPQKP

Compound	Ki (MAP1LC3C ATG8)	Ki (MAP1LC3A ATG8 [5])	Ki (MAP1LC3B ATG8 [6])	Ki (GABARAPL2 ATG8 [7])	further results
CC[C@H](C)[C@H](NC(=O)[C@H](CC(=O)O)NC(=O)[C@@H](NC(=O)[C@H](CO)NC(=O)[C@H](C)NC(=O)[C@H](Cc1ccc(O)cc1)NC(=O)[C@@H]1CCCN1C(=O)[C@H](CC(N)=O)NC(=O)[C@H](CCC(=O)O)NC(=O)CNC(=O)[C@H](CO)NC(=O)[C@H](CCCNC(=N)N)NC(=S)Nc1ccc2c(c1)C(=O)OC21c2ccc(O)cc2Oc2cc(O)ccc21)[C@@H](C)CC)C(=O)N[C@@H](CO)C(=O)N[C@@H](CCCCN)C(=O)NCC(=O)N[C@@H](CCC(=O)O)C(N)=O [ACE2_775–790 Unphos.] ({FITC}-RSGENPYASIDISKGE-NH2)	–	–	–	–	Kd (FYN SH2): > 100 µM; Kd (NCK1 SH2): > 100 µM; Kd (MAP1LC3A ATG8 [1]): > 100 µM; Kd (GABARAPL2 ATG8 [2]): > 100 µM; Kd (LYN SH2): > 100 µM; Kd (GABARAP ATG8 [3]): > 100 µM; Kd (AP2 μ2): ~60 µM; Kd (MAP1LC3B ATG8 [4]): > 100 µM
C[C@@H](O)[C@H](NC(=O)[C@H](CC(N)=O)NC(=O)[C@H](CCC(N)=O)NC(=O)[C@H](Cc1ccccc1)NC(=O)CNC(=O)[C@@H]1CCCN1C(=O)[C@H](CC(N)=O)NC(=O)[C@H](CC(N)=O)NC(=O)[C@H](CCC(=O)O)NC(=O)CNC(=O)[C@H](CCCCN)NC(=O)[C@H](CO)NC(=S)Nc1ccc2c(c1)C(=O)OC21c2ccc(O)cc2Oc2cc(O)ccc21)C(N)=O [ACE2_787–798] ({FITC}-SKGENNPGFQNT-NH2)	–	–	–	–	Kd (FRS2 PTB): > 100 µM; Kd (DOK1 PTB): > 100 µM; Kd (TLN2 PTB): > 100 µM; Kd (IRS1 PTB): > 100 µM; Kd (SNX17 FERM): ~100 µM
Cc1cccc(/C=N/Nc2cc(N3CCOCC3)nc(OCCc3ccccn3)n2)c1 [apilimod]	–	–	–	–	inhibition of viral replication (SARS-CoV-2): potent inhibitor of viral replication
CC[C@H](C)[C@H](NC(=O)[C@H](CC(N)=O)NC(=O)[C@@H](NC(=O)[C@H](Cc1ccccc1)NC(=O)[C@@H](NC(=O)[C@H](COP(=O)(O)O)NC(=O)[C@@H](NC(=O)[C@H](C)NC(=O)[C@H](CCC(=O)O)NC(=O)[C@H](CCCCN)NC(C)=O)[C@@H](C)O)[C@@H](C)O)[C@@H](C)O)C(=O)N[C@H](C(=O)N[C@@H](Cc1ccc(O)cc1)C(=O)N[C@@H](CCCNC(=N)N)C(=O)NCC(N)=O)[C@@H](C)O [pSer^778] (Ac-KEAT[pS]TFTNITYRG-NH2)	16.1 ± 0.5 µM	29.4 ± 0.5 µM	> 100 µM	80 ± 5 µM	–
CC[C@H](C)[C@H](NC(=O)[C@H](CC(N)=O)NC(=O)[C@@H](NC(=O)[C@H](Cc1ccccc1)NC(=O)[C@@H](NC(=O)[C@H](CO)NC(=O)[C@@H](NC(=O)[C@H](C)NC(=O)[C@H](CCC(=O)O)NC(=O)[C@H](CCCCN)NC(C)=O)[C@@H](C)OP(=O)(O)O)[C@@H](C)O)[C@@H](C)O)C(=O)N[C@H](C(=O)N[C@@H](Cc1ccc(O)cc1)C(=O)N[C@@H](CCCNC(=N)N)C(=O)NCC(N)=O)[C@@H](C)O [pThr^777] (Ac-KEA[pT]STFTNITYRG-NH2)	73 ± 4 µM	> 100 µM	> 100 µM	–	Ki (GABARAP ATG8 [8]): 47 ± 3 µM
CC[C@H](C)[C@H](NC(=O)[C@H](CC(N)=O)NC(=O)[C@@H](NC(=O)[C@H](Cc1ccccc1)NC(=O)[C@@H](NC(=O)[C@H](CO)NC(=O)[C@@H](NC(=O)[C@H](C)NC(=O)[C@H](CCC(=O)O)NC(=O)[C@H](CCCCN)NC(C)=O)[C@@H](C)O)[C@@H](C)OP(=O)(O)O)[C@@H](C)O)C(=O)N[C@H](C(=O)N[C@@H](Cc1ccc(OP(=O)(O)O)cc1)C(=O)N[C@@H](CCCNC(=N)N)C(=O)NCC(N)=O)[C@@H](C)O [pThr^779/pTyr^785] (Ac-KEATS[pT]FTNIT[pY]RG-NH2)	8 ± 2 µM	8.5 ± 0.5 µM	15 ± 1 µM	–	Ki (GABARAP ATG8 [8]): 17.8 ± 0.8 µM
CC[C@H](C)[C@H](NC(=O)[C@H](CC(N)=O)NC(=O)[C@@H](NC(=O)[C@H](Cc1ccccc1)NC(=O)[C@@H](NC(=O)[C@H](CO)NC(=O)[C@@H](NC(=O)[C@H](C)NC(=O)[C@H](CCC(=O)O)NC(=O)[C@H](CCCCN)NC(C)=O)[C@@H](C)O)[C@@H](C)OP(=O)(O)O)[C@@H](C)O)C(=O)N[C@H](C(=O)N[C@@H](Cc1ccc(O)cc1)C(=O)N[C@@H](CCCNC(=N)N)C(=O)NCC(N)=O)[C@@H](C)O [pThr^779] (Ac-KEATS[pT]FTNITYRG-NH2)	82 ± 3 µM	> 100 µM	> 100 µM	> 100 µM	–
CC[C@H](C)[C@H](NC(=O)[C@H](CC(N)=O)NC(=O)[C@@H](NC(=O)[C@H](Cc1ccccc1)NC(=O)[C@@H](NC(=O)[C@H](CO)NC(=O)[C@@H](NC(=O)[C@H](C)NC(=O)[C@H](CCC(=O)O)NC(=O)[C@H](CCCCN)NC(C)=O)[C@@H](C)O)[C@@H](C)O)[C@@H](C)O)C(=O)N[C@H](C(=O)N[C@@H](Cc1ccc(OP(=O)(O)O)cc1)C(=O)N[C@@H](CCCNC(=N)N)C(=O)NCC(N)=O)[C@@H](C)O [pTyr^785] (Ac-KEATSTFTNIT[pY]RG-NH2)	83 ± 4 µM	38 ± 2 µM	81 ± 2 µM	89 ± 12 µM	–
